FAS TE block: inhibitors of human fatty acid synthase thioesterase domain. P49327. recombinant FAS-TE, OMFH fluorogenic substrate, fluorescence endpoint. inhibition, % at 15 µM. 360,000 tested, 0.67% active. AID 602261;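 active = compounds whose normalised, plate-corrected inhibition of enzyme fluorescence in the single-dose primary screen is 50% or more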;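 note: 0% = DMSO with enzyme and 100% = substrate without enzyme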
Arrestin-AP2 inh: inhibitors of human beta-arrestin and AP2 interaction; AID 504490; 340,000 tested, 0.31% active; inhibition, % at 10 µM; FITC-arrestin peptide / GST-AP2 beads, flow cytometry; AP2 beta2 appendage carries R879A mutation;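 active = inhibition above a set limit, near 3 SD of compounds lacking own fluorescence, cut at about 54% in these data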;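 note: plate controls were DMSO wells for no effect and 5 µM unlabelled arrestin peptide for full effect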
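Material – GST-tagged AP2 beta2-adaptin appendage (R879A) on 4 µm glutathione beads · Probe or stimulus – fluorescein-tagged arrestin peptide at 50 nM final · Timing – 12 min plus 1 h, RT · Detection – bead flow cytometry, FITC channel · Read-out basis – inhibition as reduced fluorescein signal on beads, percent · Medium – PBS plus Tween 20 (0.05%) and BSA (0.1%)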
GRIN3A LBD mod: modulators (binders) of human NR3A ligand-binding domain. 340,000 tested, 2.5% active. NR3A LBD differential scanning fluorimetry, Tm shift; 0% = protein alone, 100% = glycine-bound protein. Tm shift relative to glycine control, % at 25 µM;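 active = melting temperature shift of at least 10% of the positive control shift, at one fixed dose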
Cardio protect: myocardial damage modulation in H9c2 cells; protection from H2O2 cell death, % at 20 µM; 360,000 tested, 0.63% active; H9c2 cardiomyocytes, H2O2 injury protection, ATPLite, 2 h;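 active = compounds giving at least 50% protection of heart cells from peroxide-induced death in the single-dose screen, raw or plate-pattern-corrected value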;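 note: 0% = DMSO wells with peroxide and 100% = DMSO wells without peroxide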
hiPSC survival: hiPSC single-cell survival enhancement. ATPlite luminescence; 100% = ROCK inhibitor wells, 0% = DMSO. survival enhancement, % at 20 µM. 360,000 tested, 0.044% active. AID 602274; in the data active = survival enhancement above about 18%;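 note: cells exposed to compounds for 16 hours before the ATP read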
SENP1 FRET inh: blocks the human SENP1 SUMO protease catalytic domain. recombinant SENP1 catalytic domain, CyPet-SUMO1-YPet FRET cleavage. inhibition, % at 10 µM. 360,000 tested, 0.21% active. AID 624204;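 active = inhibition at least 30% at 10 µM, raw YFP signal under a set limit, fluorescence ratio 0.5 to 1.5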;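 note: 0% = enzyme with DMSO and 100% = no enzyme wells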
Target sequence (Q9P0U3 419-644 limits assumed): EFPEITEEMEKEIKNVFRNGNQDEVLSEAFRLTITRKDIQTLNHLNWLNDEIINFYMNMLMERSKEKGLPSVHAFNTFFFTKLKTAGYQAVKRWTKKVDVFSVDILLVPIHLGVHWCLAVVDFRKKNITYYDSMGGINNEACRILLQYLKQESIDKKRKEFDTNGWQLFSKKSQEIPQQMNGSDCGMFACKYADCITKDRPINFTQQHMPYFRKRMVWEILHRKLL
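System: Recombinant human SENP1 catalytic domain, His6-tagged | Incubation: Enzyme reaction for 50 min at room temperature, dark | Medium: Tris pH 8 with BME, BSA, NP40 and catalase | Also added: 25 nM SUMO1 FRET substrate | Compound: 10 µM single point, 0.5% DMSO | Measured by: FRET fluorescence in CFP and YFP emission channels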
Active calls of the source: *; / = no result shown. Shown are actives, neighbours in structure and some others; about 4% of the full set was active somewhere.

SMILES | FAS TE block | Arrestin-AP2 inh | GRIN3A LBD mod | Cardio protect | hiPSC survival | SENP1 FRET inh
O=C(O)c1ccc2c(c1)C(=O)/C(=C\c1ccco1)C2=O | -5 | 11 | 3 | 7 | 6 | 31*
O=C(Nc1ccc(Cl)cc1)Nc1csc([N+](=O)[O-])c1 | 33 | 12 | 33* | -17 | 0 | 5
CCCOc1ccc(NC(=O)CC2C(=O)N(Cc3ccccc3)C(=S)N2Cc2cccs2)cc1 (stereo not drawn) | 27 | 6 | 16* | -8 | 1 | 3
CC(=O)C1CCC2C3CC(C)=C4CC(O)CCC4(C)C3CCC12C (stereo not drawn) | 8 | 0 | -1 | 0 | -2 | -7
CCCNC(=O)c1nnsc1S(=O)c1ccc(Cl)cc1 (stereo not drawn) | 14 | 3 | -1 | -21 | -6 | 0
C[C@H](CO)N1C[C@H](C)[C@@H](CN(C)S(=O)(=O)c2cn(C)cn2)OCc2cn(nn2)CCCC1=O | -8 | / | / | 2 | 0 | 1
COc1ccc(-c2c(C)cc3oc(=O)cc(-c4ccccc4)c3c2C)cc1 | 24 | -13 | 15* | -9 | 1 | 0
O=C1NN(c2ccc(F)c(Cl)c2)C(=O)/C1=C\c1cccc(OC(=O)c2cccs2)c1 | 12 | -7 | 24* | -4 | -1 | 1
Cc1nc(Nc2cccc(F)c2)c2oc3ccccc3c2n1 | 12 | 6 | 28* | 5 | 0 | -2
Cc1sc2nc(CSCC(=O)NC(C)(C)C)[nH]c(=O)c2c1C | -11 | 55* | -2 | 39 | 1 | 8
COc1ccc(Cl)cc1C(=O)Nc1ccc2c(c1)OCO2 | 8 | 0 | 28* | -4 | -1 | 1
CN(Cc1c(C(=O)N/N=C/c2cccc(O)c2)nnn1-c1nonc1N)c1ccccc1 | 8 | 48 | 31* | -2 | 1 | 4
O=S(c1ccccc1O)S(=O)c1ccccc1O (stereo not drawn) | 5 | -3 | 5 | 15 | 4 | -3
Cc1ccc(S(=O)(=O)Nc2cccc3c2O[C@H](CN(C)Cc2ccccc2)[C@@H](C)CN([C@H](C)CO)C3=O)cc1 | 0 | 6 | 7 | 9 | 18 | 1
COc1ccc(Cc2nnc(N/N=C/c3ccc(O)cc3O)[nH]c2=O)cc1OC | -8 | 33 | -2 | 52* | 0 | -1
NC(=O)c1ncn([C@@H]2O[C@H](CNCc3ccccc3C#Cc3ccccc3)[C@@H](O)[C@H]2O)n1 | -12 | -7 | 11* | -4 | 8 | 0
O=C(NN1C(=O)/C(=C/c2ccc(O)c([N+](=O)[O-])c2)SC1=S)c1ccccc1Cl | 4 | 21 | -3 | -3 | 2 | 32*
Nc1ncnc2c1ncn2[C@@H]1O[C@H](CNCc2cccc(C#Cc3ccccc3)c2)[C@@H](O)[C@H]1O | -3 | 3 | 13* | -8 | 1 | 1
Cc1cccc(Nc2ccc(S(=O)(=O)N3CCOCC3)cc2[N+](=O)[O-])c1 | 25 | -12 | -2 | -2 | 0 | 5
Cc1cc(C(C#N)c2ccccc2)n2ncnc2n1 (stereo not drawn) | -5 | -1 | 3 | 4 | 3 | -3
CCOC(=O)c1cnn(CCOC(=O)c2ccc(OC)cc2)c1NC(=O)c1ccc(OC)cc1 | 5 | 7 | 16* | 2 | 0 | -6
NC(=O)c1ccc2nc(NC(=O)c3ccc(N)cc3)sc2c1 | -1 | 6 | 14* | -4 | -2 | 1
O=C(/C=C/[C@H]1O[C@@H](n2ccc(=O)[nH]c2=O)[C@H](O)[C@@H]1O)NC(c1ccccc1)c1ccccc1 | -9 | / | / | 4 | 0 | -1
CC(=O)NC(Cc1ccccc1)C(=O)O (stereo not drawn) | -1 | -3 | -2 | -1 | -2 | 1
O=C(CSc1nnc(NC(=O)C2CC2)s1)Nc1cccc(F)c1 | 0 | 34 | 14* | -7 | 0 | 3
CCOC(=O)c1c(C)[n+]([O-])c2ccc3c(non3O)c12 | -22 | -1 | -1 | 5 | -1 | 3
CCCS(=O)(=O)NC(=O)C1(C)CCCN(C(=O)c2c(OC)cccc2OC)C1 (stereo not drawn) | -6 | / | / | -2 | 2 | 1

Assay outcomes as filed in PubChem BioAssay.
